Screening data from PubChem.
TAAR1 ag: human TAAR1 agonists, primary screen, Fluo-8 calcium fluorescence, CHO RD-HGA16 cells; Trace amine-associated receptor 1 (Homo sapiens), Q96RJ0; vehicle wells 0%, saturating PEA agonist 100%; activation, % at 3 µM; actives 0.99% (n = 360,000); AID 624467, 2012;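 active = activation above the mean activation of all test compounds in the run plus 3 SD, cut at about 38% in these data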
Target sequence (Q96RJ0 whole entry, looked up): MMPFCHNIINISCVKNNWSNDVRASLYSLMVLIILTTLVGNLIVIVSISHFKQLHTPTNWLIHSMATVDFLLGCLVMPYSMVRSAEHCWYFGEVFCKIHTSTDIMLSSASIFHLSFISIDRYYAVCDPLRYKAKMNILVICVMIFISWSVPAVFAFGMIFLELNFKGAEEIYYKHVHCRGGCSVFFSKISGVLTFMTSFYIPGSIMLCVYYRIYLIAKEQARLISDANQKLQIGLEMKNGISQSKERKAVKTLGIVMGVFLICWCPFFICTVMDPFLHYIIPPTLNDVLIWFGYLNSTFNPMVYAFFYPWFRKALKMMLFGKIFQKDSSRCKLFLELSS
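Benchmarks: low control DMSO, high control PEA (EC100); System: CHO RD-HGA16 cells carrying human TAAR1 plus Gα16; Detection: Fluo-8 fluorescence, 5 s baseline then 140 s kinetic read; Schedule: 17-24 h plating, Fluo-8 75 min 37 °C, 30 min RT; Read-out basis: % activation from peak over basal fluorescence ratio, DMSO-to-PEA scaled.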
OX1R antag-1: antagonists of human orexin 1 receptor (OX1R); OX1R-expressing cells, FRET antagonist read-out; inhibition, % at 6.6 µM; actives 1.8% (n = 330,000); AID 485270, 2010; in the data active = inhibition mostly above about 38%, no sharp cut-off; inactive = mostly below about 40%;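 note: 0% = agonist challenge alone and 100% = reference antagonist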
TAAR1 antagonist: human TAAR1 antagonists, primary screen, Fluo-8 calcium fluorescence, CHO RD-HGA16 cells | Trace amine-associated receptor 1 (Homo sapiens), Q96RJ0 | antagonist | inhibition, % at 3 µM | actives 1.5% (n = 360,000) | AID 624466, 2012;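 active = inhibition above a per-plate cutoff, the mean inhibition of test compounds on that plate plus 3 SD, cut at about 49% in these data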;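 note: 0% = DMSO plus EC80 beta-PEA response and 100% = DMSO alone without agonist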
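Test system – hTAAR1-expressing CHO RD-HGA16 cells, Gα16-coupled · Also added – β-PEA at EC80 concentration, post-compound challenge · Compound – 3 µM, single point · Incubation – dye loading 75 min at 37 °C, then 30 min room temperature · Measured by – Fluo-8 intracellular calcium dye fluorescence, real-time kinetic reads · Benchmarks – vehicle and agonist controls · Replicates – singlicate, one well per test compound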
CHO parental Ca: ATP-evoked calcium signal inhibitors, parental CHO, primary screen, counter-screen for OX1R antagonist project, cell-based, fluorescence, Fluo-8 calcium dye. AID 463079, 2010. inhibition, % at 5.6 µM. actives 0.63% (n = 330,000). parental CHO-K1, ATP-induced calcium, Fluo-8 fluorescence;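 active = inhibition above that plate's mean sample inhibition plus 3 SD, cut at about 26% in these data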;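 note: 0% = ATP-challenged DMSO wells and 100% = DMSO wells without ATP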
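Measured by: calcium-sensitive Fluo-8 fluorescence / Test system: CHO parental line / Controls: ATP-challenged DMSO wells low, unchallenged DMSO wells high / Measure: % inhibition / Compound: single nominal dose of 5.6 µM per compound / Replicates: single well per compound, no replicates / Reagent: ATP as calcium-mobilizing challenge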
OX1R antag-2: OX1R (HCRTR1) antagonists, primary screen, fluorescence, CHO/OX1R cells, Fluo-8 calcium, orexin A; Orexin/Hypocretin receptor type 1 (Homo sapiens), O43613; inhibition, % at 5 µM; Fluo-8 calcium fluorescence; actives 0.43% (n = 330,000);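 active = inhibition above its plate's threshold, mean inhibition of all tested compounds on the plate plus 3 SD, cut at about 37% in these data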;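 note: 0% = orexin A challenge wells and 100% = SB-334867-A antagonist wells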
GPR7 antag: GPR7 receptor antagonists, primary screen, cell-based, fluorescence, single concentration; actives 1.1% (n = 290,000); GPR7-expressing cells, fluorescence antagonist assay; AID 1861, 2009; Neuropeptides B/W receptor type 1 (Homo sapiens), P48145; inhibition, % at 4.4 µM; in the data active = inhibition above about 16%, passing the limit was not always enough;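 note: cells stimulated with the agonist NPW; 0% = agonist with vehicle and 100% = vehicle without agonist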
Target sequence (P48145 whole entry, looked up): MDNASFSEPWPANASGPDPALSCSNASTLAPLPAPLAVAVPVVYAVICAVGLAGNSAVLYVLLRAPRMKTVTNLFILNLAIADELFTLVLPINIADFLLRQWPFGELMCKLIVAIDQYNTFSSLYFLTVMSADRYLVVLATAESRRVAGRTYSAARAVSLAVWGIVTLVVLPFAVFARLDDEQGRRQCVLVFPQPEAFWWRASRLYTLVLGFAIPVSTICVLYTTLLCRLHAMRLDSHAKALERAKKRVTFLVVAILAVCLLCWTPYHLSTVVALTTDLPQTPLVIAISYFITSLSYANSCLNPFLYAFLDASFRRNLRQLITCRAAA
Numbers without * were called inactive; / = not tested or not shown. Rows were chosen to be rich in hits. Some 4.6% of all compounds tested hit in one or more screens of this group.

SMILES | TAAR1 ag | OX1R antag-1 | TAAR1 antagonist | CHO parental Ca | OX1R antag-2 | GPR7 antag
COC(=O)C(Cc1ccc(OC(=O)c2ccccc2Cl)cc1)N1Cc2ccccc2C1=O (centres undefined) | 9 | 32 | 59* | 17 | -9 | 9
COc1ccc(Cl)cc1C(=O)NNC(=O)CSc1nncn1C | 1 | 6 | -16 | -8 | -16 | /
CCOC(=O)C1CCN(CC(C)(C)NS(=O)(=O)c2ccc(Cl)cc2)CC1 | -2 | 18 | -11 | -14 | -25 | 1
Nc1ccc(-c2nc3ccc(N)cc3[nH]2)cc1 | 13 | 9 | 9 | 5 | -1 | 1
Cc1ccc(-c2nc3cccnc3o2)cc1NC(=O)COc1ccc(C(C)(C)C)cc1 | 17 | 63 | 69* | 40* | 37 | -20
Fc1ccc(/C=C2\CCCC3=C2Nc2ncnn2C3c2ccc(F)cc2)cc1 (centres undefined) | 19 | 23 | 65* | -3 | -9 | 4
COc1ccc(N/C=C2\CCc3ccccc3C2=O)cc1 | 9 | 39* | 12 | 3 | -34 | 19
Cc1noc(C)c1C(=O)N(C)Cc1ccccc1 | 0 | 6 | -21 | 1 | -8 | -8
CCC(=O)N(C)/C=C1\Sc2ccccc2C1=O | 3 | -2 | -3 | -5 | -13 | 16
O=C(O)c1ccc(N/N=C/c2ccc(-c3ccccc3)cc2)cc1 | 2 | / | 18 | / | / | 2
Cc1ccc(-n2nc3c(=O)n(C(C)C(=O)NCCC4=CCCCC4)nc(C)c3c2C)cc1 (centres undefined) | 38* | 11 | -3 | 16 | -4 | 1
CC(C)OC(=O)c1ccc(NC(=S)NC(=O)c2cncc(Br)c2)cc1 | -1 | -8 | -6 | -18 | -16 | 3
COc1ccc2c(c1)[C@@]1(OCCC=C[C@H]1C)C(=O)N2Cc1ccc(Br)cc1 | 2 | / | 15 | / | / | /
O=C(Nc1cccc(S(=O)(=O)Nc2ccccc2F)c1)c1ccc2ccccc2n1 | 4 | 82* | 31 | -11 | 22 | -9
O=C(O)CN1C(=O)/C(=C\c2cc([N+](=O)[O-])ccc2OCc2ccccc2Cl)SC1=S | 1 | 11 | -1 | -8 | -16 | -20
CC(c1ccco1)N(C(=O)c1ccccc1NS(=O)(=O)c1cccc([N+](=O)[O-])c1)c1ccccn1 (centres undefined) | / | 63* | / | 0 | -31 | -13
COc1ccc(/C=C/C(=O)Oc2cccc(/C=N/NC(=O)c3cccc(F)c3)c2)cc1 | 7 | 12 | 35 | -3 | 5 | 18*
COc1ccc(C(=O)CSc2ccc(-c3ccccc3)nn2)cc1 | 1 | 69* | -16 | -11 | 7 | -4
Cc1c(C(=O)N2CCCCC2)nn(-c2ccc(Cl)cc2)c(=O)c1C#N | 1 | 61* | -11 | -20 | -23 | -16
Cc1cc(C)cc(OCCCN2CCC(C(O)(c3ccccc3)c3ccccc3)CC2)c1 | 25 | / | 30 | / | / | /
c1ccc(NCc2nc3ccccc3n2CCOc2ccccc2)cc1 | 1 | 68* | 2 | -20 | 12 | 0
C[C@@H]1CN([C@@H](C)CO)C(=O)CCCn2nncc2CO[C@H]1CN(C)C(=O)c1ccccc1 | 1 | / | -6 | / | / | /
COc1ccc(-n2nnnc2C(c2ccnc3ccccc23)N2CCN(C/C=C/c3ccccc3)CC2)cc1 (centres undefined) | 1 | / | -31 | / | / | /
Cc1cccc2c1-c1sc(C(=O)Nc3cccnc3)cc1CO2 | 5 | 56* | 19 | -28 | 34 | 3
CC(=O)c1c2c3c(c(Br)ccc3n(C)c1=O)C(=O)c1ccccc1-2 | 4 | 56* | -3 | -18 | -4 | 8
SMILES | TAAR1 ag | OX1R antag-1 | TAAR1 antagonist | CHO parental Ca | OX1R antag-2 | GPR7 antag
Fc1ccc(-[n+]2nc(Nc3ccccc3)sc2-c2c3ccccc3cc3ccccc23)cc1 | 46* | 25 | 25 | 11 | -21 | 17
Cc1[nH]c2ccccc2c1CC(=O)Nc1ccc(Nc2cccnc2)c(-c2ccc(OC(F)(F)F)cc2)c1 | 3 | / | -2 | / | / | /
O=C(N/N=C/c1ccncc1)c1cccc([N+](=O)[O-])c1 | 0 | 57* | -8 | -6 | -4 | 3
CCN(CC(=O)NCc1cccs1)C(=O)CCC(=O)c1ccc(C)cc1 | -1 | 16 | -7 | -9 | -23 | /
COc1cc2ccccc2cc1C(=O)Nc1cc(C)ccn1 | -2 | 53* | 14 | -24 | -15 | -8
O=C(Nc1ccc(Cl)cn1)C1CCCN1S(=O)(=O)c1ccccc1 (centres undefined) | 3 | 70* | 7 | -19 | 19 | -14
Cn1nc(C(F)(F)F)c(CO)c1Sc1ccc(F)cc1 | 8 | 15 | -5 | 29* | -2 | 1
Cc1ccc(NC(=O)C2CCN(c3ncnc4sc(C)c(C)c34)CC2)cc1S(=O)(=O)N(C)C | 7 | 20 | 34 | -6 | -31 | /
Cc1ccc(NC(=O)c2nc[nH]c2C(=O)NCCCCCNC(=O)OC(C)(C)C)cc1 | 13 | 10 | 26 | -33 | -41 | /
COC(=O)N1Cc2ccnnc2CC1c1ccccc1-c1ccc(F)cc1 (centres undefined) | 4 | / | -33 | / | / | /
CCc1nc2ccc(C(=O)NCc3cccs3)cn2c1N(CCC(C)C)CCN(C)C | 2 | / | 3 | / | / | /
Cc1ccc2cccc(NC(=S)NC(=O)c3ccnn3C)c2n1 | 1 | 48* | -1 | -45 | 22 | -3
O=C(NNC(=O)c1cc2cc(Br)ccc2oc1=O)c1ccc(O)cc1 | 38* | 20 | -17 | -3 | 3 | -10
CCOC(=O)C1CCCN(C(=O)COc2ccccc2O)C1 (centres undefined) | 43* | 7 | 31 | -17 | -10 | -10
CN(C)S(=O)(=O)N(CC(=O)N1CCC(Cc2ccccc2)CC1)c1ccccc1 | 5 | 28 | 14 | -11 | -16 | -5
Cc1ccc(C(=O)NNC(=O)c2cccc(C)c2)cc1 | 4 | 9 | 2 | 5 | -5 | -13
Cc1ccc(C(=O)OCC(=O)Nc2ccccc2)cc1NC(=O)c1ccco1 | 6 | 9 | 5 | -14 | -21 | -4
CN(Cc1cn(Cc2ccc(F)cc2)nn1)C1CN(Cc2cn(Cc3ccc(F)cc3)nn2)S(=O)(=O)C1 (centres undefined) | 1 | / | -6 | / | / | /
